The entries come from a sample that favours hits as a whole.
HCT116 bCat-KO: beta-catenin-lacking colon tumor cell growth suppression; HCT116 beta-catenin knockout viability, CellTiter-Glo, 60 h; stronger effect = lower value; viability, % at 10 µM; 140,000 compounds, 1.5% hits; AID 818;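 active = viability at or under a set limit, the compound median less 4 SD, cut at about 6% in these data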;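 also: 0% = Hyamine 1622 control at 20 µM and 100% = untreated cell control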
HUVEC inhibit: blocks proliferation of human endothelial cells; HUVEC proliferation, CellTiter-Glo luminescence, 72 h; stronger effect = lower value; viability, % at 10 µM (by protocol); 86,000 compounds, 1.1% hits; AID 648;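 active = viability at or below 30%; inactive = viability above 30%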;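 also: 100% = median luminescence of DMSO-only cell control wells on each plate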
Calb biofilm kill: kills Candida albicans biofilms; AID 834; 85,000 compounds, 0.14% hits; inhibition, % at 6 µM; C. albicans biofilm + clotrimazole, Alamar Blue;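 active = inhibition above 20%; inactive = inhibition below 20%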;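 also: preformed 24 hr biofilms exposed to compound for 48 hr; 0% = biofilm without compound and 100% = blank killed by clotrimazole plus chlorhexidine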
HCT116 PTEN-null: growth suppressors of cells with PTEN tumor suppressor deletion. HCT116 PTEN-null viability, CellTiter-Glo, 60 h; stronger effect = lower value. viability, % at 10 µM. 140,000 compounds, 1.2% hits. AID 827;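 active = viability at or below a set limit, 4 SD under the median of all tested compounds, cut at about 3.7% in these data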;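 also: PTEN knockout HCT116 line with beta catenin targeted HCT116 as companion control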
H69AR inhibit: blocks growth of human H69AR lung tumor cells. H69AR lung tumor viability, ATP luminescence, 72 h; stronger effect = lower value. 85,000 compounds, 6% hits. AID 598. viability, % at 10 µM;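 active = viability at or below 40%; inactive = viability above 40%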;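 also: multidrug resistant small cell line overexpressing MRP-1 efflux transporter; 100% = mean luminescence of untreated control wells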
Lung fibro prol: blocks proliferation of human lung fibroblasts | 85,000 compounds, 1.1% hits | LL 47 human lung fibroblast viability, ATP luminescence; stronger effect = lower value | viability, % at 10 µM;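 active = viability at or below 50% in the single dose screen; inactive = viability above 50%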;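 also: compound exposure lasted 72 h before the ATP readout; 100% = median luminescence of untreated cell-only wells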
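Benchmarks: Cell-only wells, no compound | Test system: LL 47 human lung fibroblasts, passage 12 or lower | Input: 1,150 cells/well | Measured by: CellTiter-Glo luminescence measuring cellular ATP | Medium: IMEM, 15% FBS supplement | Schedule: Overnight attachment after seeding, then 72 h compound exposure at 37 °C | Doses: Compound addition at 0.1% DMSO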
Active calls of the source: *; . = not tested or not shown.

SMILES	HCT116 bCat-KO	HUVEC inhibit	Calb biofilm kill	HCT116 PTEN-null	H69AR inhibit	Lung fibro prol
Cc1onc(-c2ccccc2)c1C(=O)Nc1cccc(C#N)c1	88.8	92.5	2.0	88.8	82.3	89.4
O=C(N/N=C/c1cccs1)c1n[nH]c2c1CCC2	20.5	.	.	20.0	.	.
CCOC(=O)N1CCN(C(=O)c2noc(C(C)C)c2[N+](=O)[O-])CC1	99.0	.	.	100.3	.	.
Nc1c(C(=O)NCc2ccc3c(c2)OCO3)c2nc3ccccc3nc2n1CCCN1CCOCC1	1.4*	20.4*	-1.5	1.4*	1.1*	61.6
CCOc1ccccc1NC(=O)c1cc(Cl)ccc1NC(=O)c1ccco1	49.5	50.4	3.2	88.1	29.5*	93.0
CCOc1cccc(NC(=O)C2CC(=O)N(C)C(=Nc3ccccc3)S2)c1 (stereo not given)	54.1	72.8	4.7	56.6	20.8*	94.3
c1ccc(CNc2ncnc3c2cnn3-c2ccccc2)cc1	42.5	59.7	4.7	32.5	25.9*	70.3
CCn1c(SCC(=O)Nc2nc3c(s2)CCCC3)nc2c1c(=O)n(C)c(=O)n2C	.	92.4	10.9	.	16.9*	86.3
Nc1n[nH]c(N)c1N=Nc1ccc(Cl)cc1Cl	67.9	.	.	56.6	.	.
COc1ccc(NC(=O)c2ccccn2)cc1	85.5	.	.	82.2	.	.
CC(=O)c1c(C(C)=O)c(C)n(NC(=O)c2ccncc2)c1C	100.3	84.9	7.2	97.0	85.5	93.0
Cc1c(N=C(N)/N=C(\N)Nc2ccc(Br)cc2)c(=O)n(-c2ccccc2)n1C	80.1	.	.	76.7	.	.
Cc1ccc(C2C=C(c3ccc4c(c3)OCO4)Nc3ncnn32)cc1 (stereo not given)	62.6	114.8	-0.2	61.5	83.2	.
C/C(=N/OCC(=O)Nc1ccc(C)cc1C)c1cccs1	97.9	.	.	100.5	.	.
COc1ccc(C(=O)N/N=C(\c2ccccc2)c2ccccn2)cc1	4.6*	.	.	6.3	.	.
O=C(Nc1nc2cc3c(cc2s1)OCO3)C1=COCCO1	45.1	49.6	3.5	47.7	25.5*	80.5
Cc1ccc(NC(=O)c2ccc(-c3nn(C)c(=O)c4ccccc34)cc2)c(C)c1	76.9	99.9	4.5	76.4	77.2	96.7
CCOC(=O)C1=C(C)N=c2s/c(=C/c3ccccc3)c(=O)n2C1c1ccc(OC)c(OC)c1 (stereo not given)	61.2	.	.	52.3	.	.
COc1ccc(CCN(Cc2cc3cccc(C)c3[nH]c2=O)C(=O)NC2CCCCC2)cc1OC	74.3	94.1	-1.2	79.4	106.2	107.7
O=C(CSc1nnc(-c2ccc(F)cc2)c2ccccc12)Nc1ccccc1	80.4	.	.	75.0	.	.
COCCNC(=O)c1c(N)n(-c2ccccc2)c2nc3ccccc3nc12	90.8	76.6	15.5	92.2	60.7	89.1
Oc1[nH]c2ccccc2c1N=Nc1nc2ccccc2s1	1.3*	.	.	1.6*	.	.
CCCOC(=O)c1cccc(Nc2nc(-c3cccnc3)nc3ccccc23)c1	7.3	.	.	3.6*	.	.
Cc1ccccc1CN1C(=O)C(O)(CC(=O)c2ccncc2)c2ccccc21 (stereo not given)	17.9	67.4	-4.3	14.7	18.9*	103.2
CCOc1ccc(S(=O)(=O)Nc2cccc(Cl)c2)cc1	.	55.1	3.6	.	10.0*	.
SMILES	HCT116 bCat-KO	HUVEC inhibit	Calb biofilm kill	HCT116 PTEN-null	H69AR inhibit	Lung fibro prol
CC(=O)[C@@]1(O)CC[C@H]2[C@@H]3CCC4=CC(=O)CC[C@]4(C)[C@H]3CC[C@@]21C	81.0	89.4	-0.1	82.7	94.5	88.8
COc1ccc(C2NCCc3c2[nH]c2ccccc32)cc1COc1ccc(F)cc1 (stereo not given)	1.2*	.	.	0.9*	.	.
O=S(=O)(NCc1ccco1)c1ccc(Cl)nc1	88.5	.	.	90.3	.	.
Cc1ccc2nc(N3CC(=O)Nc4ccccc43)nc(-c3ccccc3)c2c1	1.4*	.	.	1.2*	.	.
O=C(NS(=O)(=O)Oc1ccc(Cl)cc1)OC[C@@H]1CCCN2CCCC[C@H]12	95.1	.	.	100.5	.	.
Cc1csc(SCCn2c(N3CCN(c4ccccc4)CC3)nc3c2c(=O)[nH]c(=O)n3C)n1	84.5	81.5	5.6	78.7	69.9	99.4
O=C(NNC(=O)C1CC2CCC1C2)c1sc2ccccc2c1Cl (stereo not given)	99.5	.	.	101.8	.	.
Cc1ccc(N(C)C(=O)N2CCN(S(=O)(=O)c3ccc(C)c(C)c3)CC2)cc1	100.2	81.6	2.0	92.7	90.9	94.7
C/C(=N/NC(N)=S)c1ccccc1[N+](=O)[O-]	100.5	.	.	103.0	.	.
CCOC(=O)c1ccc(N=c2sc(C(=O)OC)cc(=O)n2Cc2ccco2)cc1	2.2*	28.5*	5.6	2.2*	1.3*	69.1
COc1ccc(/C=N/NC(=O)OC(C)(C)C)cc1OC	83.5	.	.	88.5	.	.
CCN(CC)CCCNC(=O)c1cc(-c2ccc(Cl)c(Cl)c2)on1	2.0*	.	.	2.4*	.	.
Cc1nc2c(=O)n(C)c(=O)n(C)c2nc1Cl	3.6*	.	.	4.2	.	.
CC(=O)CSc1nsc(SCC(C)=O)c1C#N	67.2	88.8	-3.2	70.1	30.9*	.
CCOC(=O)C(C(=O)OCC)C(Nc1ccc(Br)cc1)c1ccccc1 (stereo not given)	1.5*	.	.	1.5*	.	.
O=C(N/C(=C/c1cn(-c2ccccc2)nc1-c1ccccc1)C(=O)N1CCOCC1)c1ccc(Cl)cc1Cl	67.9	.	.	65.7	.	.
CCCC(=O)OCCNc1cc(SCc2ccco2)c2nonc2c1[N+](=O)[O-]	2.7*	.	.	13.6	.	.
COC(=O)C1=C(C)OC(N)=C(C#N)C1c1c(C)nn(-c2ccccc2)c1Cl (stereo not given)	100.9	66.5	9.8	95.2	38.6*	87.3
O=C(Nc1ccccc1)c1ccc[nH]1	90.4	.	.	100.3	.	.
CCOc1ccc(-c2nc(=S)[nH][nH]2)cc1	106.7	91.7	6.1	97.2	39.8*	101.7
CCOC(=O)c1cnc2c(N=Nc3ccccc3)c(N)nn2c1N	85.8	.	.	94.8	.	.
CC(C)Cc1nc2oc3c(Cl)ncnc3c2c2c1CCC2	0.9*	3.3*	3.3	0.8*	70.3	44.6*
Cc1ccc(C2CC2C(=O)NNC(=S)Nc2cccc(C)c2)cc1 (stereo not given)	88.9	86.3	3.8	94.8	61.9	91.6
CCCCCn1c(N2CCC(Cc3ccccc3)CC2)nc2c1c(=O)[nH]c(=O)n2C	.	7.5*	3.1	.	19.6*	93.1
O=C(Nc1nc(-c2ccccc2)cs1)c1ccccc1NS(=O)(=O)c1ccc(F)cc1	4.4*	.	.	4.9	.	.
